Measurements as given in ChEMBL document CHEMBL1153843, “Synthesis and biological evaluation of novel luteolin derivatives as antibacterial agents” (2009).
In brackets after ≈: the same amount, converted by molar mass.

Tests used:
Type in all cases: functional
Bacillus subtilis = assay: Antibacterial activity against Bacillus subtilis after 24 hrs by MTT method
Procedure, shortened: (§1)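 MIC by broth microdilution in MH medium, with MTT colorimetric read-out. Compounds come from a 50 mg/mL DMSO stock and are serially diluted in the plates. Inoculum is about 10⁵ cfu/mL, incubated at 37 °C for 24 h. The MIC is first read visually. MTT at 2 mg/mL in PBS (0.01 mol/L, pH 7.4) is then added, with a further 4–5 h at room temperature.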

Staphylococcus aureus = assay: Antibacterial activity against Staphylococcus aureus after 24 hrs by MTT method; procedure, shortened: as §1
Pseudomonas fluorescens = assay: Antibacterial activity against Pseudomonas fluorescens after 24 hrs by MTT method; procedure, shortened: as §1
Escherichia coli = assay: Antibacterial activity against Escherichia coli after 24 hrs by MTT method; procedure, shortened: as §1

Row | Compound | MIC (Bacillus subtilis) | MIC (Staphylococcus aureus) | MIC (Pseudomonas fluorescens) | MIC (Escherichia coli)
1 | O=c1cc(-c2ccc3c(c2)OCCO3)oc2cc(OCCNC3CCCCC3)cc(O)c12 | 6.25 µg/mL (≈ 14.3 µM) | 12.5 µg/mL (≈ 28.6 µM) | 12.5 µg/mL (≈ 28.6 µM) | 25 µg/mL (≈ 57.1 µM)
2 | O=c1cc(-c2ccc3c(c2)OCCO3)oc2cc(OCCNCc3ccccc3)cc(O)c12 | 3.12 µg/mL (≈ 7.02 µM) | 6.25 µg/mL (≈ 14 µM) | 6.25 µg/mL (≈ 14 µM) | 12.5 µg/mL (≈ 28.1 µM)
3 | O=c1cc(-c2ccc3c(c2)OCCO3)oc2cc(OCCN3CCCCC3)cc(O)c12 | 6.25 µg/mL (≈ 14.8 µM) | 12.5 µg/mL (≈ 29.5 µM) | 12.5 µg/mL (≈ 29.5 µM) | 12.5 µg/mL (≈ 29.5 µM)
4 | O=c1cc(-c2ccc3c(c2)OCCO3)oc2cc(OCCN3CCNCC3)cc(O)c12 | 6.25 µg/mL (≈ 14.7 µM) | 12.5 µg/mL (≈ 29.4 µM) | 6.25 µg/mL (≈ 14.7 µM) | 12.5 µg/mL (≈ 29.4 µM)
5 | O=c1cc(-c2ccc3c(c2)OCCO3)oc2cc(OCCBr)cc(O)c12 | 12.5 µg/mL (≈ 29.8 µM) | 25 µg/mL (≈ 59.6 µM) | 12.5 µg/mL (≈ 29.8 µM) | 25 µg/mL (≈ 59.6 µM)
6 | CCN(CC)CCOc1cc(O)c2c(=O)cc(-c3ccc4c(c3)OCCO4)oc2c1 | 12.5 µg/mL (≈ 30.4 µM) | 25 µg/mL (≈ 60.8 µM) | 12.5 µg/mL (≈ 30.4 µM) | 25 µg/mL (≈ 60.8 µM)
7 | CCCN(CCC)CCOc1cc(O)c2c(=O)cc(-c3ccc4c(c3)OCCO4)oc2c1 | 12.5 µg/mL (≈ 28.4 µM) | 12.5 µg/mL (≈ 28.4 µM) | 6.25 µg/mL (≈ 14.2 µM) | 25 µg/mL (≈ 56.9 µM)
8 | CN1CCN(CCOc2cc(O)c3c(=O)cc(-c4ccc5c(c4)OCCO5)oc3c2)CC1 | 6.25 µg/mL (≈ 14.3 µM) | 12.5 µg/mL (≈ 28.5 µM) | 6.25 µg/mL (≈ 14.3 µM) | 12.5 µg/mL (≈ 28.5 µM)
9 | CCCCNCCOc1cc(O)c2c(=O)cc(-c3ccc4c(c3)OCCO4)oc2c1 | 12.5 µg/mL (≈ 30.4 µM) | 25 µg/mL (≈ 60.8 µM) | 6.25 µg/mL (≈ 15.2 µM) | 25 µg/mL (≈ 60.8 µM)
10 | CC(C)CNCCOc1cc(O)c2c(=O)cc(-c3ccc4c(c3)OCCO4)oc2c1 | 12.5 µg/mL (≈ 30.4 µM) | 25 µg/mL (≈ 60.8 µM) | 12.5 µg/mL (≈ 30.4 µM) | 25 µg/mL (≈ 60.8 µM)
11 | O=c1cc(-c2ccc3c(c2)OCCO3)oc2cc(OCCNCCO)cc(O)c12 | 12.5 µg/mL (≈ 31.3 µM) | 25 µg/mL (≈ 62.6 µM) | 6.25 µg/mL (≈ 15.6 µM) | 25 µg/mL (≈ 62.6 µM)
12 | O=c1cc(-c2ccc3c(c2)OCCO3)oc2cc(OCCN3CCOCC3)cc(O)c12 | 3.12 µg/mL (≈ 7.35 µM) | 6.25 µg/mL (≈ 14.7 µM) | 6.25 µg/mL (≈ 14.7 µM) | 12.5 µg/mL (≈ 29.4 µM)
13 | O=c1cc(-c2ccc3c(c2)OCCO3)oc2cc(OCCNCCN3CCOCC3)cc(O)c12 | 1.56 µg/mL (≈ 3.33 µM) | 6.25 µg/mL (≈ 13.3 µM) | 3.12 µg/mL (≈ 6.67 µM) | 12.5 µg/mL (≈ 26.7 µM)
14 | O=c1cc(-c2ccc3c(c2)OCCO3)oc2cc(OCCNCCCN3CCOCC3)cc(O)c12 | 1.56 µg/mL (≈ 3.24 µM) | 3.12 µg/mL (≈ 6.48 µM) | 3.12 µg/mL (≈ 6.48 µM) | 6.25 µg/mL (≈ 13 µM)
15 | O=c1cc(-c2ccc3c(c2)OCCO3)oc2cc(OCCN3CCCC3)cc(O)c12 | 6.25 µg/mL (≈ 15.3 µM) | 12.5 µg/mL (≈ 30.5 µM) | 12.5 µg/mL (≈ 30.5 µM) | 12.5 µg/mL (≈ 30.5 µM)
16 | O=c1cc(-c2ccc3c(c2)OCCO3)oc2cc(O)cc(O)c12 | 12.5 µg/mL (≈ 40 µM) | 25 µg/mL (≈ 80.1 µM) | 12.5 µg/mL (≈ 40 µM) | 50 µg/mL (≈ 160 µM)
17 | O=c1cc(-c2ccc3c(c2)OCCO3)oc2cc(OCCNCc3ccc(F)cc3)cc(O)c12 | 1.56 µg/mL (≈ 3.37 µM) | 3.12 µg/mL (≈ 6.74 µM) | 6.25 µg/mL (≈ 13.5 µM) | 12.5 µg/mL (≈ 27 µM)
18 | O=c1cc(-c2ccc3c(c2)OCCO3)oc2cc(OCCNC3CCCC3)cc(O)c12 | 6.25 µg/mL (≈ 14.8 µM) | 12.5 µg/mL (≈ 29.5 µM) | 12.5 µg/mL (≈ 29.5 µM) | 25 µg/mL (≈ 59 µM)
19 | CCCNCCOc1cc(O)c2c(=O)cc(-c3ccc4c(c3)OCCO4)oc2c1 | 12.5 µg/mL (≈ 31.5 µM) | 25 µg/mL (≈ 62.9 µM) | 12.5 µg/mL (≈ 31.5 µM) | 25 µg/mL (≈ 62.9 µM)
20 | NC[C@H]1O[C@H](O[C@H]2[C@H](O)[C@@H](O[C@H]3O[C@H](CO)[C@@H](O)[C@H](N)[C@H]3O)[C@H](N)C[C@@H]2N)[C@H](N)[C@@H](O)[C@@H]1O [BEKANAMYCIN] | 0.39 µg/mL (≈ 0.807 µM) | 1.56 µg/mL (≈ 3.23 µM) | 3.12 µg/mL (≈ 6.46 µM) | 3.12 µg/mL (≈ 6.46 µM)
21 | O=c1cc(-c2ccc(O)c(O)c2)oc2cc(O)cc(O)c12 [LUTEOLIN] | 25 µg/mL (≈ 87.3 µM) | 50 µg/mL (≈ 175 µM) | 25 µg/mL (≈ 87.3 µM) | 50 µg/mL (≈ 175 µM)
22 | CC1(C)S[C@@H]2[C@H](NC(=O)Cc3ccccc3)C(=O)N2[C@H]1C(=O)O [PENICILLIN G] | 1.56 µg/mL (≈ 4.67 µM) | 1.56 µg/mL (≈ 4.67 µM) | 6.25 µg/mL (≈ 18.7 µM) | 6.25 µg/mL (≈ 18.7 µM)
